# A selection: hits, their analogues and other compounds. The true share with any hit is near 2.2%.
# T cruzi repl – blocks replication of Trypanosoma cruzi; actives 1.4% (n = 300,000); T. cruzi beta-gal in NIH3T3, luminescence, 90 h; inhibition, % (concentration not given with the values);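 active = mean inhibition across valid replicates above about 55%, limit read from the data; inconclusive = mean below that limit but half or more replicates reach it; inactive = mean below it, under half of replicates reach it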;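 also: signal also drops with host cell toxicity which is not excluded here; higher percent means less beta-gal luminescence so fewer parasites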
#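 assay system = mouse NIH/3T3 fibroblasts infected with β-gal-expressing T. cruzi Tulahuen C4 | input = 5,000 NIH/3T3 host cells per well | buffer or medium = DMEM plus 2% FBS | timing = 3 h host attachment, then at least 90 h co-culture | measured by = GalScreen luminescence, 60 min | evaluation = luminescence reflecting intracellular parasite burden, expressed as percent inhibition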
# Efflux pump mplx – inhibitors of Candida antifungal efflux pumps expressed in yeast; S. cerevisiae Candida pump triplex, Nile Red efflux; inhibition, % at 10 µM; actives 0.44% (n = 330,000);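 active = plate passing quality check with inhibition over a set limit, or well fluorescence over plate mean plus 4 SD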;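 also: Nile Red retained in pooled yeast measured as flow cytometry median fluorescence; higher means more Nile Red kept so more efflux inhibition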
# AI-2 QS modul – modulates the Vibrio harveyi AI-2 quorum sensing system; activity change, % at 7.5 µM; Vibrio harveyi JMH597 AI-2 luminescence/OD600 ratio, 9 h; hits give low values; strain lacks LuxN and CqsS sensors; 0 = neutral-control median; AID 2094; actives 0.4% (n = 300,000); in the data active = activity change below about -75%, passing the limit was not always enough; inconclusive = no clear call, values can overlap the other calls;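 also: luminescence divided by OD600 gain over 9 h not by final OD600 alone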
# PolyA inhibitor – blocks polyadenylation in yeast reporter cells. S. cerevisiae SKY197-pL101 polyadenylation reporter, beta-gal luminescence; efflux-impaired pdr1/pdr3 knockout yeast; score 100 = 6 SD above DMSO. activity score, % at 12 µM. actives 0.02% (n = 300,000);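 active = lowest replicate activity score at least 50, where 100 means six control SD above control mean; inconclusive = lowest score under 50 but half or more replicates reach 50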;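 also: yeast exposed to compound for 9 h at 30 °C; higher score means more reporter readthrough which indicates perturbed polyadenylation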
# HDAC3 inhib – inhibitors of human histone deacetylase 3; recombinant HDAC3, fluorogenic peptide/trypsin coupled, fluorescence; inhibition, % at 8.3 µM; actives 0.15% (n = 320,000); in the data active = inhibition above about 26%, passing the limit was not always enough; inconclusive = no clear call, values can overlap the other calls
# Target sequence (O15379 whole entry, looked up): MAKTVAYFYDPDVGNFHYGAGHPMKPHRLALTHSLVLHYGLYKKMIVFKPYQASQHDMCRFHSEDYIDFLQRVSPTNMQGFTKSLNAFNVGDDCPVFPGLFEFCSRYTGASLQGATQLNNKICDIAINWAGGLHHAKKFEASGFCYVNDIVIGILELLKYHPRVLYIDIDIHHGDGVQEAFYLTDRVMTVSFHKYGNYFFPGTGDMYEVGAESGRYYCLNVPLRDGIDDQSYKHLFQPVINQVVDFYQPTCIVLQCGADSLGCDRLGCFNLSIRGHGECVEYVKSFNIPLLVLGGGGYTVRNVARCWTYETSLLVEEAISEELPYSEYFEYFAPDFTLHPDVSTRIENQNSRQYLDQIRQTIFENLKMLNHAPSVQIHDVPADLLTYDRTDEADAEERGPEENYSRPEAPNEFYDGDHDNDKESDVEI
# JMH597 growth – retest: blocks Vibrio harveyi JMH597 growth. OD600 absorbance, 9 h; lacks LuxN and CqsS sensors. growth inhibition, % at 7.5 µM. actives 1% (n = 750). shares compounds with AI-2 QS modul. AID 2726;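 active = every replicate shows growth inhibition above 50%; inconclusive = at least half, but not all, replicates pass that cutoff; inactive = fewer than half of replicates pass it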
# BB721 const-QS lum – retest counter-screen: lowers luminescence of constitutive-QS Vibrio harveyi BB721; shares compounds with AI-2 QS modul; 9 h; inhibition, % at 7.5 µM; actives 95% (n = 750); AID 2727;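 active = inhibition above about 80% in every replicate, not just on average, limit read from the data; inconclusive = at least half of replicates past the limit, but not all; inactive = fewer than half of replicates past the limit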
# BB721 growth – retest: inhibitors of Vibrio harveyi BB721 growth; OD600 absorbance, 9 h; actives 3% (n = 750); shares compounds with AI-2 QS modul; growth inhibition, % at 7.5 µM;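 active = every replicate shows growth inhibition above 50%; inconclusive = at least half but not all replicates above 50% inhibition; inactive = under half of replicates above 50% inhibition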
# JMH597 AI-2 mod – Vibrio harveyi AI-2 signaling luminescence modulation – JMH597 strain, confirmation. shares compounds with AI-2 QS modul. Vibrio harveyi JMH597 AI-2 quorum sensing luminescence, 9 h; luxN and CqsS knockout, AI-2 only. actives 97% (n = 750). AID 2736. inhibition, % at 7.5 µM;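 active = every replicate shows more than 75% inhibition of signal versus neutral control wells; inconclusive = half to three quarters of replicates exceed 75% inhibition; inactive = fewer than half of replicates exceed 75% inhibition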
# Numbers stand for hits; n = inactive; u = inconclusive; x = no result shown.
SMILES,T cruzi repl,Efflux pump mplx,AI-2 QS modul,PolyA inhibitor,HDAC3 inhib,JMH597 growth,BB721 const-QS lum,BB721 growth,JMH597 AI-2 mod
Brc1cccc(CSc2nnc(-c3ccncc3)o2)c1,x,n,-85,x,n,n,95,n,96
CC1(c2ccc3c(c2)OCO3)NC(=O)N(CC(=O)NCCC2=CCCCC2)C1=O (configuration not stated),n,n,-87,n,n,n,90,n,95
O=C(CN1C(=O)NC2(CCc3ccccc32)C1=O)Nc1cccc(F)c1 (configuration not stated),n,n,-84,n,n,n,92,n,95
CCCCNC(=O)COC(=O)c1ccc(NS(=O)(=O)c2ccc3c(c2)OCCO3)cc1,n,n,-92,n,n,n,98,n,99
CN1CC(=O)N(CC(=O)Nc2ccc(Cl)c(C(F)(F)F)c2)C1=O,n,n,-96,n,n,n,99,n,99
Cc1nn(-c2nnc(NC3CCCCC3)nn2)c(C)c1Br,n,n,n,n,n,x,x,x,x
O=C(NCC1COc2ccccc2O1)c1ccc(Cl)c(S(=O)(=O)N2CCCC2)c1 (configuration not stated),x,n,x,x,n,x,x,x,x
Cc1ccc(NC(=O)CCC(=O)c2cccs2)c(O)c1,n,n,-82,n,x,n,93,n,95
Cc1ccc2sc(NC(=O)CN3C(=O)c4ccccc4C3=O)nc2c1C,n,n,-95,n,n,n,95,n,97
Cc1occc1C(=O)N1CCCC(CCC(=O)NCc2ccc(F)c(F)c2)C1 (configuration not stated),n,n,n,n,n,x,x,x,x
CCOC(=O)N1CCN(C(=O)c2cc(COc3cccc(C(F)(F)F)c3)on2)CC1,n,n,n,n,n,x,x,x,x
C1CCN(CCCNC2C3CC4CC(C3)CC2C4)C1 (configuration not stated),n,n,n,n,n,x,x,x,x
CCOC(=O)C1CCCN(S(=O)(=O)c2cccs2)C1 (configuration not stated),n,n,u,n,n,n,99,n,100
O=C(CCOc1ccccc1)Nc1cccc([N+](=O)[O-])c1,n,n,n,n,n,x,x,x,x
O=C(Cn1cnc2ccccc2c1=O)Nc1ccc(S(=O)(=O)N2CCOCC2)cc1,n,n,-94,n,n,n,99,n,99
COc1ccc(CC(=O)Nc2ccc(S(=O)(=O)Nc3ncccn3)cc2)cc1,n,n,-91,n,n,n,93,n,96
CCOC(=O)N1CCN(Cc2nc3cc(NC(=O)c4ccco4)ccc3n2CC)CC1,n,n,n,n,x,x,x,x,x
COc1ccc(S(=O)(=O)Nc2ccccc2)cc1,n,n,n,n,n,x,x,x,x
O=C1N[C@@H](Cc2ccccc2)C(=O)N2CCCC12 (some centres not stated),x,n,x,x,x,x,x,x,x
Cc1cccc(NC(=O)CCOc2ccccc2)c1,n,n,-84,n,n,n,91,n,94
Cc1ccc(S(=O)(=O)N/N=C\C=C\c2ccccc2)cc1,n,n,-98,n,n,n,100,n,100
C#CCOCCOCCOCCNc1nc(N2CCN(C(=O)[C@H]([C@@H](C)CC)n3cc([C@@H](N)CC(C)C)nn3)CC2)nc(N2CCN(C(=O)[C@H]([C@@H](C)CC)n3cc([C@@H](N)CC(C)C)nn3)CC2)n1,n,n,n,n,n,x,x,x,x
O=C(/C=C/c1ccco1)NCc1ccc(F)cc1,n,n,-85,n,n,n,94,n,96
O=C(NCCOc1ccccc1)c1cccc(S(=O)(=O)NCc2ccccc2)c1,n,n,-97,n,n,u,99,n,99
COc1ccc(CCCC(=O)NCc2ccccc2)cc1C,n,n,n,n,n,x,x,x,x
O=C(O)c1ccc(NCc2ccncc2)cc1,n,n,n,n,n,x,x,x,x
CC(C)(C)c1ccc(OCC(=O)NCc2ccco2)cc1,n,n,u,n,n,n,88,n,94

# Bioassay records as filed in PubChem BioAssay.
